Measured values from different studies.
pIC50: −log10 of the molar value.
Effect on: cell growth or viability

| SMILES | cell line | technique | time | notes | pIC50 |
| --- | --- | --- | --- | --- | --- |
| CC(C)C[C@H](NC(=O)[C@H](CCCCN)NC(=O)[C@H](Cc1c[nH]c2ccccc12)NC(=O)[C@H](CCCNC(=N)N)NC(=O)[C@H](CCCCN)NC(=O)[C@H](CC(C)C)NC(=O)[C@H](Cc1ccccc1)NC(=O)[C@H](CCCCN)NC(=O)[C@H](CCCCN)NC(=O)[C@H](CC(C)C)NC(=O)[C@H](CC(C)C)NC(=O)[C@H](CCCCN)NC(=O)[C@@H](N)CO)C(N)=O | A549 | MTT | 24 h | – | 4.59 |
| CC(=N)S | NIH3T3 | – | 96 h | – | 3.96 |
| COc1c(C)c2c(c(O)c1C/C=C(\C)CCC(=O)O)C(=O)OC2 | JIMT-1 | – | – | – | 5.94 |
| O=C1CCP(c2ccccc2)CC1 | PC-3 | MTT | 72 h | – | 4.07 |
| CC[C@@]1(O)C(=O)OCc2c1cc1n(c2=O)Cc2cc3ccccc3nc2-1 | U-251 | SRB | 48 h | – | 7.19 |
| COc1cc(C(=O)c2nc(-c3cccc4ncccc34)c[nH]2)cc(OC)c1OC | PC-3 | MTS | 72 h | – | < 6.00 |
| CC[C@H](C)[C@H](NC(=O)[C@H](CCCCN)NC(=O)[C@H](CCCNC(=N)N)NC(=O)[C@H](Cc1ccccc1)NC(=O)[C@H](CCCNC(=N)N)NC(=O)[C@H](CCCNC(=N)N)NC(=O)[C@H](CCCNC(=N)N)NC(=O)[C@H](Cc1ccccc1)NC(=O)[C@H](CCCCN)NC(=O)[C@H](CCCNC(=N)N)NC(=O)[C@H](CC(C)C)NC(=O)[C@@H](N)CCCNC(=N)N)C(=O)NCC(N)=O | A549 | MTT | 24 h | – | < 3.30 |
| O=[N+]([O-])c1ccc(NCCCCCCN=C=S)c2nonc12 | PC-3 | MTT | 24 h | – | 6.00 |
| CC(C)C[C@H](NC(=O)[C@@H](N)CCCNC(=N)N)C(=O)N[C@@H](CCCNC(=N)N)C(=O)N[C@@H](CCCCN)C(=O)N[C@@H](Cc1ccccc1)C(=O)N[C@@H](CCCNC(=N)N)C(=O)N[C@@H](CCCNC(=N)N)C(=O)N[C@@H](CCCNC(=N)N)C(=O)N[C@@H](Cc1ccccc1)C(=O)N[C@@H](CCCNC(=N)N)C(=O)N[C@@H](CCCCN)C(=O)N[C@@H](CCC(=O)O)C(=O)NCC(N)=O | A549 | MTT | 24 h | – | < 3.30 |
| N.N.[Cl][Pt][Cl] | NIH3T3 | – | 96 h | 3D culture | 4.47 |
| COc1cc(C(=O)c2nc(-c3cccc4occc34)c[nH]2)cc(OC)c1OC | PC-3 | MTS | 72 h | – | 7.21 |
| CC[C@H](C)[C@H](NC(=O)[C@H](CCCNC(=N)N)NC(=O)CNC(=O)[C@H](CCCCN)NC(=O)[C@H](CCCNC(=N)N)NC(=O)[C@H](CCCNC(=N)N)NC(=O)[C@H](CC(C)C)NC(=O)[C@H](CCC(N)=O)NC(=O)CNC(=O)[C@H](CCCCN)NC(=O)[C@@H](N)CCSC)C(=O)N[C@@H](CCCNC(=N)N)C(N)=O | A549 | MTT | 24 h | – | < 3.30 |
| COc1cc(C(=O)c2nc(-c3cccc4c3ccn4C)c[nH]2)cc(OC)c1OC | PC-3 | MTS | 72 h | – | 7.90 |
| CC(C)[C@H](NC(=O)[C@H](CCCCN)NC(=O)[C@H](Cc1c[nH]c2ccccc12)NC(=O)[C@H](Cc1c[nH]c2ccccc12)NC(=O)[C@H](CCCNC(=N)N)NC(=O)[C@H](Cc1c[nH]c2ccccc12)NC(=O)[C@H](CCCNC(=N)N)NC(=O)[C@@H](N)CCCNC(=N)N)C(=O)N[C@@H](Cc1c[nH]cn1)C(=O)N[C@@H](Cc1c[nH]c2ccccc12)C(=O)N[C@@H](Cc1c[nH]cn1)C(=O)N[C@@H](CCC(=O)O)C(=O)N[C@@H](Cc1c[nH]c2ccccc12)C(N)=O | A549 | MTT | 24 h | – | < 3.30 |
| N.N.[Cl][Pt][Cl] | MEG-01 | ATP luminescence | 72 h | – | 5.29 |
